Measurements taken from ChEMBL document CHEMBL1134579, “Design and biological activity of (S)-4-(5-([1-(3-chlorobenzyl)-2-oxopyrrolidin-3-ylamino]methyl)imidazol-1-ylmethyl)benzonitrile, a 3-aminopyrrolidinone farnesyltransferase inhibitor with excellent cell potency” (J Med Chem, 2001).

What was measured:
[1] = molecular target: Geranylgeranyl transferase type-1 subunit beta (Homo sapiens, UniProt P53609); assay: Inhibitory concentration of geranylgeranyl-protein transferase type I
[2] = molecular target: Protein farnesyltransferase (Homo sapiens, UniProt P49354+P49356); assay: In vitro inhibition of farnesyl transferase using purified recombinant human enzyme; format: protein-complex assay
Summary of the method: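 Purified recombinant human FTase with [1-³H]FPP and a recombinant protein substrate carrying the K-Ras C-terminus (CVIM). Labeled farnesyl incorporation measured by acid precipitation of total protein and scintillation counting. Final methanol or DMSO 0.5 vol %. Mostly run at least twice; SD given for n≥3.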

[3] = molecular target: Protein farnesyltransferase (Rattus norvegicus); assay: Concentration required to displace 50% of a potent radiolabeled FTI from farnesyl transferase in cultured H-ras-transformed Rat1 cells
[4] = molecular target: Voltage-gated inwardly rectifying potassium channel KCNH2 (Homo sapiens, UniProt Q12809)
Sequence of Voltage-gated inwardly rectifying potassium channel KCNH2 (Q12809 whole entry): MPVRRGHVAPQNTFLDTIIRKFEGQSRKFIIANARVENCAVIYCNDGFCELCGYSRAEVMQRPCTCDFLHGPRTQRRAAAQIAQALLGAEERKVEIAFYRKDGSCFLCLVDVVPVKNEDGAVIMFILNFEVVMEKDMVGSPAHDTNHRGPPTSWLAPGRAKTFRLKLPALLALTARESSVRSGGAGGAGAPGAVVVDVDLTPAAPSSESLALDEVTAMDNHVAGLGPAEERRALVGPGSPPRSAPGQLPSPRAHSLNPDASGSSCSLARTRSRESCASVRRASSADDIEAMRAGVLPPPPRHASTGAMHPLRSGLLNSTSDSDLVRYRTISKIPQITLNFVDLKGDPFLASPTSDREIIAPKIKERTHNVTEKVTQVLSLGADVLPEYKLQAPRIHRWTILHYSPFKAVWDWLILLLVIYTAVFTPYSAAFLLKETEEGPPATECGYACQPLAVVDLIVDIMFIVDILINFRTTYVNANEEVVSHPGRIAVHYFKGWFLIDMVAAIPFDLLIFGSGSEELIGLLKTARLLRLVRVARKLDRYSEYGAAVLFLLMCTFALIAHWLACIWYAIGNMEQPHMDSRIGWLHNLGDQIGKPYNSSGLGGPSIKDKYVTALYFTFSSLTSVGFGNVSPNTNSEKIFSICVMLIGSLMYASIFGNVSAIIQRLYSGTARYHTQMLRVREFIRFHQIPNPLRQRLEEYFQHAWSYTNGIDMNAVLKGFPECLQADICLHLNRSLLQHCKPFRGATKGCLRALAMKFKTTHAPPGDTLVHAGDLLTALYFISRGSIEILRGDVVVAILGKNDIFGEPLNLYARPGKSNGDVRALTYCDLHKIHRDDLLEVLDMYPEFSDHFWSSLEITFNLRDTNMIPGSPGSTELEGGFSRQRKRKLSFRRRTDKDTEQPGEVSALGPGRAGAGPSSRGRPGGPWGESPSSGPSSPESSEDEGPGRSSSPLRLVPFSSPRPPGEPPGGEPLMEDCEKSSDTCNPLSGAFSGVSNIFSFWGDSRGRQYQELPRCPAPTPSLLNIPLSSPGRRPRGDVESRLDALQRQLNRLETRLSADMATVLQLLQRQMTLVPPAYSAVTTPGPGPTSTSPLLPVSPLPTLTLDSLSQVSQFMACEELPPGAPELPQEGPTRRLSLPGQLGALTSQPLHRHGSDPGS

Sequence of Geranylgeranyl transferase type-1 subunit beta (P53609 whole entry): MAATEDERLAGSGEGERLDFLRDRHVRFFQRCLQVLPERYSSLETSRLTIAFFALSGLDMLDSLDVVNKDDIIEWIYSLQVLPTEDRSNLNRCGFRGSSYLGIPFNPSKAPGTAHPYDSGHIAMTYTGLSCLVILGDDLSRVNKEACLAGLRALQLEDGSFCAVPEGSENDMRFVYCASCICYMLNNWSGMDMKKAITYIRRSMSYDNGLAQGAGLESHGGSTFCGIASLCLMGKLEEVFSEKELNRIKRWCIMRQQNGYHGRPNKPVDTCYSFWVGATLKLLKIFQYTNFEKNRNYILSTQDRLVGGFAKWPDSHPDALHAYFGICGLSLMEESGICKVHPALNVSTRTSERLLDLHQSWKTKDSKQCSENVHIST

Row | SMILES | IC50 [1] | IC50 [2] | IC50 [3] | IC50 [4]
1 | N#Cc1ccc(Cn2cncc2CN[C@@H]2CCN(c3ccccc3)C2=O)cc1 | 41000 nM | 200 nM |  | 
2 | N#Cc1ccc(Cn2cncc2CN[C@H]2CCN(c3cccc4ncccc34)C2=O)cc1 | > 20000 nM |  |  | 
3 | COc1ncccc1C(=O)N1CC[C@H](NCc2cncn2Cc2ccc(C#N)cc2)C1 | > 50000 nM | 150 nM |  | 
4 | N#Cc1ccc(Cn2cncc2CN[C@H]2CCN(C(=O)c3ccc(Cl)cc3)C2)cc1 | 19000 nM | 89 nM | 70 nM | 
5 | N#Cc1ccc(Cn2cncc2CN[C@H]2CCN(C(=O)c3ccc[nH]c3=O)C2)cc1 | > 50000 nM | 6800 nM |  | 
6 | N#Cc1ccc(Cn2cncc2CN[C@H]2CCN(c3ccc(Cl)cc3)C2=O)cc1 | 11000 nM | 21 nM | 30 nM | 
7 | N#Cc1ccc(Cn2cncc2CN[C@H]2CCN(C(=O)c3ccccc3Cl)C2)cc1 | 19000 nM | 65 nM |  | 
8 | N#Cc1ccc(Cn2cncc2CCN[C@@H]2CCN(c3ccccc3)C2=O)cc1 | 16000 nM | 120 nM |  | 
9 | N#Cc1ccc(Cn2cncc2CN[C@H]2CCN(c3ccccn3)C2=O)cc1 | 36000 nM | 370 nM |  | 
10 | N#Cc1ccc(Cn2cncc2CN[C@H]2CCN(Cc3cccc(Cl)c3)C2=O)cc1 | 3400 nM |  |  | 
11 | Cc1ncccc1C(=O)N1CC[C@H](NCc2cncn2Cc2ccc(C#N)cc2)C1 | > 50000 nM | 100 nM | 610 nM | > 10000 nM
12 | N#Cc1ccc(Cn2cncc2CN[C@H]2CCN(C(=O)c3cccc(Cl)c3)C2)cc1 | 11000 nM | 27 nM | 67 nM | 5800 nM
13 | N#Cc1ccc(Cn2cncc2CN[C@H]2CCN(Cc3ccccc3Cl)C2=O)cc1 | 11000 nM | 5.2 nM | 2.7 nM | 
14 | CSc1ncccc1C(=O)N1CC[C@H](NCc2cncn2Cc2ccc(C#N)cc2)C1 | 28000 nM |  |  | 
15 | N#Cc1ccc(Cn2cncc2CN[C@H]2CCN(C(=O)c3cccc4ccccc34)C2)cc1 | 880 nM | 11 nM | 330 nM | 
16 | N#Cc1ccc(Cn2cncc2CN[C@H]2CCN(C(=O)c3ccccc3)C2)cc1 | 24000 nM | 110 nM |  | 
17 | N#Cc1ccc(Cn2cncc2CCN[C@H]2CCN(c3ccccc3)C2=O)cc1 | 14000 nM | 280 nM | 150 nM | 
18 | N#Cc1ccc(Cn2cncc2CN[C@H]2CCN(C(=O)c3cccnc3S)C2)cc1 | > 50000 nM | 2900 nM |  | 11000 nM
19 | N#Cc1ccc(Cn2cncc2CN[C@H]2CCN(c3ccccc3)C2=O)cc1 | 46000 nM | 74 nM | 27 nM | 
20 | CCSc1ncccc1C(=O)N1CC[C@H](NCc2cncn2Cc2ccc(C#N)cc2)C1 | ~5100 nM | 4.8 nM | 6.2 nM | 14000 nM
21 | N#Cc1ccc(Cn2cncc2CN[C@H]2CCN(C(=O)c3cncc(Br)c3)C2)cc1 | 41000 nM | 43 nM | 49 nM | 6000 nM
22 | N#Cc1ccc(Cn2cncc2CN[C@H]2CCN(c3cccc(Cl)c3)C2=O)cc1 | 6500 nM | 8.4 nM | 30 nM | 
23 | N#Cc1ccc(Cn2cncc2CN[C@H]2CCN(C(=O)c3cccnc3N)C2)cc1 | > 50000 nM | 980 nM |  | > 50000 nM
24 | N#Cc1ccc(Cn2cncc2CN[C@H]2CCN(c3ccncc3)C2=O)cc1 | > 20000 nM | 43 nM | 200 nM | 
25 | N#Cc1ccc(Cn2cncc2CN[C@H]2CCN(c3ccccc3Cl)C2=O)cc1 | 42000 nM | 1.5 nM | 14 nM | 
26 | N#Cc1ccc(Cn2cncc2CN[C@H]2CCN(c3cccnc3)C2=O)cc1 | > 20000 nM | 85 nM | 240 nM | 
27 | N#Cc1ccc(Cn2cncc2CN[C@H]2CCN(C(=O)c3cccnc3)C2)cc1 | > 50000 nM | 2000 nM |  | 

Continued, in another order:

Row | IC50 [1] | IC50 [2] | IC50 [3] | SMILES | IC50 [4]
28 | 46000 nM |  |  | N#Cc1ccc(Cn2cncc2CN[C@@H]2CCN(Cc3ccccc3)C2=O)cc1 | 
29 | 31000 nM | 250 nM |  | N#Cc1ccc(Cn2cncc2CN[C@@H]2CCN(CCc3ccccc3)C2=O)cc1 | 
30 | 2700 nM | 1.3 nM | 1.1 nM | CC(C)(C)OC(=O)NCCCN(Cc1cncn1Cc1ccc(C#N)cc1)[C@H]1CCN(Cc2cccc(Cl)c2)C1=O | 110 nM
31 | 12000 nM |  |  | N#Cc1ccc(Cn2cncc2CN(CCN2CCOCC2)[C@H]2CCN(Cc3cccc(Cl)c3)C2=O)cc1 | 
32 | 20000 nM | 67 nM |  | N#Cc1ccc(Cn2cncc2CN(Cc2ccccc2)[C@H]2CCN(Cc3ccccc3)C2=O)cc1 | 
33 | > 50000 nM |  |  | N#Cc1ccc(Cn2cncc2CN(CCN2CCNCC2)[C@H]2CCN(Cc3cccc(Cl)c3)C2=O)cc1 | 
34 | 2800 nM | 240 nM |  | N#Cc1ccc(Cn2cncc2CCN[C@H]2CCN(CCc3ccccc3)C2=O)cc1 | 
35 | 40000 nM |  |  | N#Cc1ccc(Cn2cncc2CN[C@H]2CCN(Cc3ccccc3)C2=O)cc1 | 7200 nM
36 | 6500 nM |  |  | N#Cc1ccc(Cn2cncc2CN(CCCc2ccccc2)[C@H]2CCN(Cc3cccc(Cl)c3)C2=O)cc1 | 
37 | 1500 nM | 380 nM |  | N#Cc1ccc(Cn2cncc2CCN[C@@H]2CCN(CCc3ccccc3)C2=O)cc1 | 
38 | 15000 nM | 51 nM | 460 nM | N#Cc1ccc(Cn2cncc2CN(CCc2ccccc2)[C@H]2CCN(Cc3ccccc3)C2=O)cc1 | 
39 | > 50000 nM |  |  | N#Cc1ccc(Cn2cncc2CN(CCCN)[C@H]2CCN(Cc3ccccc3)C2=O)cc1 | 
40 | 15000 nM | 25 nM | 53 nM | N#Cc1ccc(Cn2cncc2CN[C@H]2CCN(Cc3ccc(Cl)cc3)C2=O)cc1 | 
41 | > 50000 nM |  |  | N#Cc1ccc(Cn2cncc2CN(Cc2cccnc2)[C@H]2CCN(Cc3ccccc3)C2=O)cc1 | 
42 | 12000 nM |  |  | N#Cc1ccc(Cn2cncc2CN(CCCc2ccccc2)[C@H]2CCN(Cc3ccccc3)C2=O)cc1 | 
43 |  | 59 nM | 36 nM | CCCN(Cc1cncn1Cc1ccc(C#N)cc1)[C@H]1CCN(Cc2ccccc2)C1=O | 
44 | 48000 nM | 230 nM |  | N#Cc1ccc(Cn2cncc2CN[C@H]2CCN(CCc3ccccc3)C2=O)cc1 | 
45 | 11000 nM | 250 nM |  | N#Cc1ccc(Cn2cncc2CCN[C@@H]2CCN(Cc3ccccc3)C2=O)cc1 | 
46 | > 50000 nM | 7.5 nM | 150 nM | N#Cc1ccc(Cn2cncc2CN(CCCN)[C@H]2CCN(Cc3cccc(Cl)c3)C2=O)cc1 | 480 nM
47 | 7400 nM | 270 nM |  | N#Cc1ccc(Cn2cncc2CCN[C@H]2CCN(Cc3ccccc3)C2=O)cc1 | 
48 | 3600 nM |  |  | CC(C)(C)OC(=O)NCCCN(Cc1cncn1Cc1ccc(C#N)cc1)[C@H]1CCN(Cc2ccccc2)C1=O | 
49 | 4600 nM | 42 nM | 310 nM | N#Cc1ccc(Cn2cncc2CN(CCCCc2ccccc2)[C@H]2CCN(Cc3ccccc3)C2=O)cc1 | 
